The values that follow come from ChEMBL document CHEMBL1132370, “8,11-dihydroxy-6-[(aminoalkyl)amino]-7H-benzo[e]perimidin-7-ones with activity in multidrug-resistant cell lines: synthesis and antitumor evaluation” (J Med Chem, 1999).

Values joined by “and” are separate entries in the source; they are usually repeats but may differ in a detail not shown here. Equal entries are not always repeated.

Test [1] relates to Mus musculus. The experiment in a line: In vivo antileukemic activity towards P388 Murine Leukemia at a dose of 2.5 mg/kg. In kind it is functional.
The subject of test [2] is Mus musculus. The experiment in a line: In vivo antileukemic activity towards P388 Murine Leukemia at a dose of 22.5 mg/kg, expressed as body weight change. Format: functional.
The test system of test [3] is HT-29. Description: Percent inhibition at G1 phase of cell cycle at a dose of 100n g/mL after 72 hours of induction in HT-29 cell line. Format: functional, Homo sapiens. In a few lines:
(§1)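 HT29 or HT29/Mx cells were treated for 72 h, then fixed in 70% ice-cold ethanol. Cells were stained with PBS containing 30 μg/mL propidium iodide and 66 units/mL RNase A, and DNA content was measured by flow cytometry on at least 10^4 cells to give G1, S and G2/M fractions.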

The subject of test [4] is Mus musculus. Description: In vivo antileukemic activity towards P388 Murine Leukemia at a dose of 20.0 mg/kg, expressed as body weight change. Format: functional.
The subject of test [5] is Mus musculus. The experiment in a line: Toxic deaths at dose of 20 mg/kg (i.v.) to nude mice bearing sc Human colon carcinoma Xenografts tested in 4 animals. As to conditions: route intravenous. In kind it is functional. In a few lines: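 Tumor fragments of A2780, A2780/Dx or HT29/Mx grafted sc in both flanks of Swiss athymic nude mice, 4–5 mice per group. Drug given iv once weekly on 3 days: days 4, 11, 18 (A2780, HT29/Mx) or days 7, 14, 21 (A2780/Dx). Dosing started at mean tumor volume 80–100 mm3. Toxic deaths recorded as deaths/total mice.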
For orientation: Xenograft models place foreign cells or tissue in a host animal.

Test [6] concerns HT-29. Description: Percent inhibition at G1 phase of cell cycle at a dose of 10 ng/mL after 72 hours of induction in HT-29/Mx cell line. Format: functional. Conditions: Homo sapiens, HT-29, 72 h. In a few lines:
as §1

For test [7], the system named is HT-29. The experiment in a line: Percent inhibition at G2/M phase of cell cycle at a dose of 25 ng/mL after 72 hours of induction in HT-29 cell line. Format: functional. Conditions: Homo sapiens, HT-29, 72 h. In short, it runs like this:
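HT29 and mitoxantrone-resistant HT29/Mx colon adenocarcinoma monolayers in McCoy's 5A with 10% FBS and 1% 1 M Hepes, 37 °C, 5% CO2. Drug exposure 72 h. Cells then fixed in 70% ice-cold ethanol, washed twice and resuspended in PBS with 30 μg/mL propidium iodide and 66 units/mL RNase A. At least 10^4 cells per sample read for DNA content by flow cytometry. G1/S/G2M fractions reported as percentages.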

Another test concerns K562. Description: Compound was tested in vitro for cytotoxicity against MDR cell line K562R (RI) (72 hr exposure to compound). In kind it is functional, cell-based. As to conditions: Homo sapiens, K562, 72 h. In a few lines:
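HL60 or K562R cells were grown in RPMI 1640 with 10% FBS and exposed to drug for 72 h. Growth was measured by Coulter cell counting, and IC50 is the concentration giving 50% growth inhibition (mean of ≥3 experiments ± SEM). Resistance index = IC50 in K562R / IC50 in sensitive K562S.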

Test [8] relates to Mus musculus. Description: Long-term survivors when compound was tested for in vivo antileukemic activity towards P388 Murine Leukemia at dose of 5.0 mg/kg tested in 18 animals. In kind it is functional.
For test [9], the system named is HT-29. Description: Percent inhibition at G1 phase of cell cycle at a dose of 25 ng/mL after 72 hours of induction in HT-29 cell line. As to conditions: Homo sapiens, HT-29, 72 h. In kind it is functional. In a few lines: as §1

The term Inhibition denotes how much of the control response was suppressed. Lower therefore signals a weak effect. The inhibition is the percentage by which the read-out fell short of the control. High values mean strong suppression, low ones little suppression. For orientation: IC50 means the concentration needed to halve the response being measured. Lower therefore signals inhibition by little substance. For the compound `CN(C)CCNc1ccc2ncnc3c2c1C(=O)c1c(O)ccc(O)c1-3`, the “T/C (ratio of treated to control)” value in the test on Mus musculus [1] worked out at 145%. The Body weight change is 0.88 BWC in the test with Mus musculus [2]; 0.9 BWC and 0.94 BWC with Mus musculus [4]. Also, in the test on HT-29 [3], the Inhibition was determined as 23%. Moreover, the Toxic deaths in the test on Mus musculus [5] is given as 0. Besides, the inhibition at 0.01 µg/mL in the test on HT-29 [6] was 63%. The inhibition at 0.025 µg/mL with HT-29 [7] stood at 29%; in the test with HT-29 [9], 48%. Also, the IC50 in the test on K562 came out at 10.4 nM. Moreover, in the test with Mus musculus [8], the LTS is 1.
